The first experiment deals with Escherichia coli. Briefly: Antibacterial activity against Escherichia coli UTI89 assessed as number of wells with agglutination by hemagglutinination assay. It counts as functional. The procedure, abridged:
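UTI89 grown with pilicide at 250 μM; culture piliation then scored by hemagglutination titer, expressed as number of wells with agglutination (2ⁿ); value is the average of duplicate runs.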
Regarding `O=C(O)c1c(Cc2ccccc2)sc2c(C3CC3)c(Cc3cccc4ccccc34)cc(=O)n12`, the Activity was found to be 3. `O=C(O)c1c(-c2ccsc2)sc2c(C3CC3)c(Cc3cccc4ccccc34)cc(=O)n12`: the Activity is reported as 3.5. As for `Cc1cccc(-c2sc3c(C4CC4)c(Cc4cccc5ccccc45)cc(=O)n3c2C(=O)O)c1`, the Activity amounted to 3.

As for `O=C(O)c1c(-c2ccccc2)sc2c(C3CC3)c(Cc3cccc4ccccc34)cc(=O)n12`, the Activity was determined as 4.5.

Another experiment deals with T1, Chaperone protein PapD (Escherichia coli, UniProt P15319).
T1 sequence (P15319 whole entry): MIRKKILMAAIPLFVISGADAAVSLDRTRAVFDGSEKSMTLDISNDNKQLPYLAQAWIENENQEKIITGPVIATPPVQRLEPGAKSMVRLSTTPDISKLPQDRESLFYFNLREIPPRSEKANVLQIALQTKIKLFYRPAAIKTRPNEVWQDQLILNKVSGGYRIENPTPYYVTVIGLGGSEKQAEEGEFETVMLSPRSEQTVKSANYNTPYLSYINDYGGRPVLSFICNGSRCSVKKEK
As to the kind of experiment: Inhibition of Escherichia coli UTI89 PapD chaperon assessed as inhibition of biofilm formation. Put shortly: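 Pilus-dependent biofilm assay with whole E. coli UTI89 grown on polyvinylchloride in the presence of pilicide; biofilm amount taken as readout of piliation block. IC50 calculated from 16-32 data points at every concentration.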
Take `COc1ccc(-c2sc3c(C4CC4)c(Cc4cccc5ccccc45)cc(=O)n3c2C(=O)O)cc1`: the IC50 result was “Not Active”. For `O=C(c1ccccc1)c1sc2c(C3CC3)c(Cc3cccc4ccccc34)cc(=O)n2c1C(=O)O`, the IC50 entry is “Not Active”. On to `O=C(O)c1c(-c2ccc3[nH]ccc3c2)sc2c(C3CC3)c(Cc3cccc4ccccc34)cc(=O)n12`, for which the IC50 result is given as “Not Active”.

The record behind these values is ChEMBL document CHEMBL1212817, “Design and synthesis of C-2 substituted thiazolo and dihydrothiazolo ring-fused 2-pyridones: pilicides with increased antivirulence activity” (J Med Chem, 2010).
